ChEMBL document CHEMBL1123468, “Synthesis and antiviral activity of (E)-5-(2-bromovinyl)uracil and (E)-5-(2-bromovinyl)uridine” (1986)
Values after ≈ are worked out from the molar mass of the structure shown.

Experiments:
E6SM [1] = test: The concentration required to reduce the cytopathogenicity of HSV-1 (KOS) in E6SM cell culture by 50% in presence of 10 ug/mL of dUrd and 50 ug/mL of 6-aminothymine; format: functional; settings: Homo sapiens
In short: (§1)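 E6SM cells infected with HSV-1 (KOS), with Urd or dUrd added alone or together with 6-aminothymine (50 μg/mL). The value is the minimum concentration that reduces viral cytopathogenicity by 50%.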

BALB/3T3 = test: The compound was tested for its antiviral activity against HSV-1 (KOS) virus in BALB/3T3 cell line; settings: Mus musculus
E6SM [2] = test: The concentration required to reduce the cytopathogenicity of HSV-1 (KOS) in E6SM cell culture by 50% in presence of 10 ug/mL dThd; format: functional; settings: Homo sapiens
In short: (§2)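 E6SM cells infected with HSV-1 (KOS), with dThd added to the culture medium at the stated concentration. The value is the minimum concentration that reduces viral cytopathogenicity by 50%.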

E6SM [3] = test: The concentration required to reduce the cytopathogenicity of HSV-1 (KOS) in E6SM cell culture by 50% in presence of 300 ug/mL dThd; format: functional; settings: Homo sapiens
In short: (§3)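 Thymidine (dThd) was added to the E6SM culture medium alongside the test compound, and cells were infected with HSV-1 strain KOS. The endpoint is the minimum inhibitory concentration that reduces viral cytopathogenicity by 50%. The cytopathogenicity inhibition procedure follows the earlier-described method.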

E6SM [4] = test: The concentration required to reduce the cytopathogenicity of HSV-1 (KOS) in E6SM cell culture by 50% in presence of 100 ug/mL of dUrd; format: functional; settings: Homo sapiens; in short: as §1
E6SM [5] = test: The concentration required to reduce the cytopathogenicity of HSV-1 (KOS) in E6SM cell culture by 50% in presence of 1 ug/mL of dUrd; format: functional; settings: Homo sapiens; in short: as §1
E6SM [6] = test: The concentration required to reduce the cytopathogenicity of HSV-1 (KOS) in E6SM cell culture by 50% in presence of 3 ug/mL dThd; format: functional; settings: Homo sapiens; in short: as §2
E6SM [7] = test: The compound was tested for its antiviral activity against HSV-1 (McIntyre) virus in E6SM cell culture; format: functional; settings: Homo sapiens
In short: (§4)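 Virus-induced cytopathogenicity in cell culture, scored microscopically. The value is the minimum concentration that cuts viral cytopathogenicity by 50%. Normal cell morphology was also checked microscopically at up to 400 μg/mL.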

E6SM [8] = test: The concentration required to reduce the cytopathogenicity of HSV-1 (KOS) in E6SM cell culture by 50% in presence of 50 ug/mL of 6-aminothymine; format: functional; settings: Homo sapiens
In short: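 E6SM cultures were infected with HSV-1 strain KOS. 6-Aminothymine or benzylacyclouridine was present in the medium together with the test compound. The value is the minimum concentration giving 50% reduction of viral cytopathogenicity, scored by the earlier-described cytopathogenicity inhibition procedure.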

PRK = test: The compound was tested for its antiviral activity against HSV-1 (KOS) virus in PRK cell line; format: functional; settings: Oryctolagus cuniculus
In short: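 Primary rabbit kidney cells infected with HSV-1 (KOS). The value is the minimum concentration that cuts viral cytopathogenicity by 50%. Cytotoxicity was judged as microscopically detectable alteration of cell morphology at up to 400 μg/mL.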

HSF (VGS) = test: The compound was tested for its antiviral activity against HSV-1 (KOS) virus in HSF (VGS) cell line; format: functional; settings: Homo sapiens; in short: as §4
E6SM [9] = test: The compound was tested for its antiviral activity against HSV-2 (Lyons) virus in E6SM cell culture; format: functional; settings: Homo sapiens; in short: as §4
E6SM [10] = test: The concentration required to reduce the cytopathogenicity of HSV-1 (KOS) in E6SM cell culture by 50% in absence of dUrd; format: functional; settings: Homo sapiens; in short: as §1
E6SM [11] = test: The concentration required to reduce the cytopathogenicity of HSV-1 (KOS) in E6SM cell culture by 50% in presence of 10 ug/mL of dUrd; format: functional; settings: Homo sapiens; in short: as §1
E6SM [12] = test: The concentration required to reduce the cytopathogenicity of HSV-1 (KOS) in E6SM cell culture by 50% in presence of 1 ug/mL of dUrd and 50 ug/mL of 6-aminothymine; format: functional; settings: Homo sapiens; in short: as §1
T-21 (LR) = test: The compound was tested for its antiviral activity against HSV-1 (KOS) virus in T-21 (LR) cell line; format: functional; settings: Homo sapiens; in short: as §4
E6SM [13] = test: The concentration required to reduce the cytopathogenicity of HSV-1 (KOS) in E6SM cell culture by 50% in presence of 100 ug/mL dThd; format: functional; settings: Homo sapiens; in short: as §2
Mo = test: The compound was tested for its antiviral activity against HSV-1 (KOS) virus in MO cell line; format: functional; settings: Homo sapiens; in short: as §4
E6SM [14] = test: The concentration required to reduce the cytopathogenicity of HSV-1 (KOS) in E6SM cell culture by 50% in presence of 30 ug/mL dThd; format: functional; settings: Homo sapiens; in short: as §3
E6SM [15] = test: The concentration required to reduce the cytopathogenicity of HSV-1 (KOS) in E6SM cell culture by 50% in presence of 1 ug/mL of Urd; format: functional; settings: Homo sapiens; in short: as §1
E6SM [16] = test: The concentration required to reduce the cytopathogenicity of HSV-1 (KOS) in E6SM cell culture by 50% in presence of 1 ug/mL dThd; format: functional; settings: Homo sapiens; in short: as §2
E6SM [17] = test: The compound was tested for its antiviral activity against HSV-1 (KOS) virus in E6SM cell culture; format: functional; settings: Homo sapiens; in short: as §4
E1 SM = test: The compound was tested for its antiviral activity against HSV-1 (KOS) virus in E1SM cell line; format: functional, Homo sapiens; in short: as §4
E6SM [18] = test: The compound was tested for its antiviral activity against HSV-2 (196) virus in E6SM cell culture; format: functional; settings: Homo sapiens; in short: as §4
E6SM [19] = test: The concentration required to reduce the cytopathogenicity of HSV-1 (KOS) in E6SM cell culture by 50% in absence of Urd; format: functional; settings: Homo sapiens; in short: as §1
HeLa = test: The compound was tested for its antiviral activity against HSV-1 (KOS) virus in HeLa cell line; format: functional; settings: Homo sapiens; in short: as §4
E6SM [20] = test: The compound was tested for its antiviral activity against vesicular stomatitis virus in E6SM cell culture; format: functional; settings: Homo sapiens; in short: as §4
E6SM [21] = test: The compound was tested for its antiviral activity against HSV-1 (F) virus in E6SM cell culture; format: functional; settings: Homo sapiens; in short: as §4
E6SM [22] = test: The compound was tested for its antiviral activity against HSV-2 (G) virus in E6SM cell culture; format: functional; settings: Homo sapiens; in short: as §4
Vero = test: The compound was tested for its antiviral activity against HSV-1 (KOS) virus in vero cell line; format: functional; settings: Chlorocebus sabaeus; in short: as §4
E6SM [23] = test: The concentration required to reduce the cytopathogenicity of HSV-1 (KOS) in E6SM cell culture by 50% in presence of 10 ug/mL of Urd and 50 ug/mL of 6-aminothymine,; format: functional; settings: Homo sapiens; in short: as §1
HEp-2 = test: The compound was tested for its antiviral activity against HSV-1 (KOS) virus in HEp-2M cell line; format: functional; settings: Homo sapiens; in short: as §4
E6SM [24] = test: The compound was tested for its antiviral activity against HSV-1 (KOS) virus in E6SM cell line; format: functional; settings: Homo sapiens; in short: as §4
E6SM [25] = test: The compound was tested for its antiviral activity against vaccinia virus in E6SM cell culture; format: functional; settings: Homo sapiens; in short: as §4
E6SM [26] = test: The concentration required to reduce the cytopathogenicity of HSV-1 (KOS) in E6SM cell culture by 50% in presence of 100 ug/mL of dUrd and 50 ug/mL of 6-aminothymine; format: functional; settings: Homo sapiens; in short: as §1

Oc1ncc(/C=C/Br)c(O)n1
MIC50 (E6SM [1]): 10 µg/mL
MIC50 (BALB/3T3): > 400 µg/mL
MIC50 (E6SM [2]): 70 µg/mL
MIC50 (E6SM [3]): > 400 µg/mL
MIC50 (E6SM [4]): 0.7 µg/mL
MIC50 (E6SM [5]): 10 µg/mL
MIC50 (E6SM [6]): 4 µg/mL
MIC50 (E6SM [7]): 4 µg/mL (≈ 18.4 µM)
MIC50 (E6SM [8]): > 400 µg/mL
MIC50 (PRK): > 400 µg/mL
MIC50 (HSF (VGS)): 7 µg/mL (≈ 32.3 µM)
MIC50 (E6SM [9]): > 400 µg/mL
MIC50 (E6SM [10]): 7 µg/mL (≈ 32.3 µM)
MIC50 (E6SM [11]): 0.7 µg/mL
MIC50 (E6SM [12]): > 400 µg/mL
MIC50 (T-21 (LR)): 7 µg/mL (≈ 32.3 µM)
MIC50 (E6SM [13]): > 400 µg/mL
MIC50 (Mo): > 400 µg/mL
MIC50 (E6SM [14]): > 400 µg/mL
MIC50 (E6SM [15]): 2 µg/mL
MIC50 (E6SM [16]): 7 µg/mL
MIC50 (E6SM [17]): 7 µg/mL (≈ 32.3 µM)
MIC50 (E1 SM): 7 µg/mL (≈ 32.3 µM)
MIC50 (E6SM [18]): > 400 µg/mL
MIC50 (E6SM [19]): 4 µg/mL (≈ 18.4 µM)
MIC50 (HeLa): 2 µg/mL (≈ 9.22 µM)
MIC50 (E6SM [20]): > 400 µg/mL
MIC50 (E6SM [21]): 4 µg/mL (≈ 18.4 µM)
MIC50 (E6SM [22]): > 400 µg/mL
MIC50 (Vero): > 400 µg/mL
MIC50 (E6SM [23]): > 400 µg/mL
MIC50 (HEp-2): > 200 µg/mL
MIC50 (E6SM [24]): 7 µg/mL (≈ 32.3 µM)
MIC50 (E6SM [25]): > 400 µg/mL
MIC50 (E6SM [26]): 7 µg/mL

O=c1[nH]c(=O)n([C@H]2C[C@H](O)[C@@H](CO)O2)cc1/C=C/Br [BRIVUDINE]
MIC50 (E6SM [1]): 0.02 µg/mL
MIC50 (BALB/3T3): 0.1 µg/mL (≈ 0.3 µM)
MIC50 (E6SM [2]): 0.4 µg/mL
MIC50 (E6SM [3]): > 400 µg/mL
MIC50 (E6SM [4]): 0.2 µg/mL
MIC50 (E6SM [5]): 0.01 µg/mL
MIC50 (E6SM [6]): 0.02 µg/mL
MIC50 (E6SM [7]): 0.02 µg/mL (≈ 0.06 µM)
MIC50 (E6SM [8]): 0.01 µg/mL
MIC50 (PRK): 0.007 µg/mL (≈ 0.021 µM)
MIC50 (HSF (VGS)): 0.04 µg/mL (≈ 0.12 µM)
MIC50 (E6SM [9]): 4 µg/mL (≈ 12 µM)
MIC50 (E6SM [10]): 0.02 µg/mL (≈ 0.06 µM)
MIC50 (E6SM [11]): 0.02 µg/mL
MIC50 (E6SM [12]): 0.01 µg/mL
MIC50 (T-21 (LR)): 0.02 µg/mL (≈ 0.06 µM)
MIC50 (E6SM [13]): 300 µg/mL
MIC50 (Mo): 0.007 µg/mL (≈ 0.021 µM)
MIC50 (E6SM [14]): 70 µg/mL
MIC50 (E6SM [15]): 0.04 µg/mL
MIC50 (E6SM [16]): 0.02 µg/mL
MIC50 (E6SM [17]): 0.02 µg/mL (≈ 0.06 µM)
MIC50 (E1 SM): 0.02 µg/mL (≈ 0.06 µM)
MIC50 (E6SM [18]): 10 µg/mL (≈ 30 µM)
MIC50 (E6SM [19]): 0.02 µg/mL (≈ 0.06 µM)
MIC50 (HeLa): 0.04 µg/mL (≈ 0.12 µM)
MIC50 (E6SM [20]): > 400 µg/mL
MIC50 (E6SM [21]): 0.02 µg/mL (≈ 0.06 µM)
MIC50 (E6SM [22]): 2 µg/mL (≈ 6 µM)
MIC50 (Vero): 0.4 µg/mL (≈ 1.2 µM)
MIC50 (E6SM [23]): 0.04 µg/mL
MIC50 (HEp-2): 0.2 µg/mL (≈ 0.6 µM)
MIC50 (E6SM [24]): 0.02 µg/mL (≈ 0.06 µM)
MIC50 (E6SM [25]): 7 µg/mL (≈ 21 µM)
MIC50 (E6SM [26]): 0.2 µg/mL
